Test results: ChEMBL document CHEMBL1134374, “High-throughput permeability pH profile and high-throughput alkane/water log P with artificial membranes” (J Med Chem, 2001)

What was measured:
[1] = Effective permeability (Pe) across a hexadecane membrane (pH 6.8); assay type: ADME
Procedure, shortened: (§1)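 Passive permeation from donor to acceptor across a polycarbonate filter (3 µm pores, 9–10 µm thick) coated with hexadecane left after hexane evaporation. Donor held 50 µg/mL compound in buffer with 5% DMSO and 100 mM KCl; acceptor held buffer with 5% DMSO. Incubated 5 h at room temperature with light shaking. Acceptor UV absorbance read at 260–290 nm. Wells below 5 kΩ resistance discarded.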

[2] = Highest effective permeability across hexadecane membrane (pH 4-8); assay type: ADME; procedure, shortened: as §1
[3] = Partition coefficient (logD6.8); assay type: physicochemical; conditions: octanol/water, pH 6.8
[4] = % absorbed in human GI-tract; assay type: ADME, organism-based; conditions: in vivo, read-out: % absorbed
[5] = Partition coefficient (logP) (hexadecane); assay type: physicochemical; conditions: hexadecane/water
[6] = Intrinsic permeability of the compound; assay type: ADME
Procedure, shortened: (§2)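 Derived from hexadecane-membrane Pe measured across a pH range, combined with aqueous pKa. Pe is corrected for ionization to give Pul. Pul is then corrected for the unstirred water layer by the Gutknecht–Tosteson relation to give the intrinsic permeability P0.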

[7] = Intrinsic permeability measured with HDM assay; assay type: ADME; procedure, shortened: as §2
[8] = Effective permeability corrected for ionization; assay type: ADME; procedure, shortened: as §2
[9] = Effective permeability measured with HDM assay; assay type: ADME; procedure, shortened: as §1

Structure (SMILES) | Log Pe [1] [cm s-1] | Log Pe [2] [cm s-1] | logD ([3]; read-out: logD) | Fa [4] [%] | logP [5] | Log Po [6] | Log Po [7] | Log Pe,max [8] | Log Pe,max [9] | logD [3]
Cc1ccccc1N1C(=O)c2cc(S(N)(=O)=O)c(Cl)cc2NC1C (configuration not stated) [METOLAZONE] | -4.6 | -4.6 | 4.1 |  |  |  |  |  |  | 
C[C@]12CC[C@H]3[C@@H](CCC4=CC(=O)CC[C@@]43C)[C@@H]1CC[C@@H]2O [TESTOSTERONE] | -3.5 | -3.5 | 3.9 | 100 |  |  |  |  |  | 
CC(C)(C)NCC(O)c1cc(O)cc(O)c1 (configuration not stated) [TERBUTALINE] | -4.1 | -4.1 | -2 | 70 |  |  |  |  |  | 
CC(C)Cc1ccc(C(C)C(=O)O)cc1 (configuration not stated) [IBUPROFEN] |  |  |  |  | 1.95 | -0.9 | -0.9 | -3.7 | -3.7 | 
COCCc1ccc(OCC(O)CNC(C)C)cc1 (configuration not stated) [METOPROLOL] | -4.2 | -4.2 | -0.8 |  | -0.4 | -2.8 |  | -3.6 |  | 
CN/C(=C/[N+](=O)[O-])NCCSCc1ccc(CN(C)C)o1 [RANITIDINE] | -4.6 | -4.5 | -1.1 | 50 |  |  |  |  |  | 
NS(=O)(=O)c1cc2c(cc1Cl)NCNS2(=O)=O [HYDROCHLOROTHIAZIDE] | -4.7 | -4.2 |  | 67 |  |  |  |  |  | 
O=C(O)c1cc(/N=N/c2ccc(S(=O)(=O)Nc3ccccn3)cc2)ccc1O [SULFASALAZINE] | -4.9 | -4.9 | -0.7 |  |  |  |  |  |  | 
CC(C)(C)NC[C@H](O)COc1nsnc1N1CCOCC1 [TIMOLOL] | -4.4 | -4.2 | -0.7 | 72 | -1 | -3.2 |  | -3.6 |  | 
CN(C)CCCN1c2ccccc2Sc2ccc(Cl)cc21 [CHLORPROMAZINE] | -3.7 | -3.5 | 2.9 | 100 | 4.7 | 1.3 |  | -3.6 |  | 
CN1CCN(C2=Nc3cc(Cl)ccc3Nc3ccccc32)CC1 [CLOZAPINE] |  |  |  | 100 |  |  |  |  |  | 3
CCCCC(=O)N(Cc1ccc(-c2ccccc2-c2nnn[nH]2)cc1)[C@H](C(=O)O)C(C)C |  |  | -1.6 | 55 |  |  |  |  |  | 
C=CCc1ccccc1OCC(O)CNC(C)C (configuration not stated) [ALPRENOLOL] | -4 | -4 | 0.3 |  | 1.3 | -1.6 |  | -3.6 |  | 
CCN1CCCC1CNC(=O)c1cc(S(N)(=O)=O)ccc1OC (configuration not stated) [SULPIRIDE] | -4.6 | -4.6 |  |  |  |  |  |  |  | 
CN1C(C(=O)Nc2ccccn2)=C(O)c2ccccc2S1(=O)=O [PIROXICAM] | -4 | -3.3 | 0.3 |  |  |  |  |  |  | 
CC(CCc1ccccc1)NCC(O)c1ccc(O)c(C(N)=O)c1 (configuration not stated) [LABETALOL] | -4.2 | -3.8 | 0.5 | 90 |  |  |  |  |  | 

Structure (SMILES) | Log Pe [1] [cm s-1] | Log Pe [2] [cm s-1] | logD ([3]; read-out: logD) | Fa [4] [%] | logP [5] | Log Po [6] | Log Po [7] | Log Pe,max [8] | Log Pe,max [9] | logD [3]
O=C(O)Cc1ccccc1Nc1c(Cl)cccc1Cl [DICLOFENAC] |  |  |  |  |  | -1.3 |  | -3.7 |  | 
Nc1nc2c(ncn2COCCO)c(=O)[nH]1 [ACYCLOVIR] | -4.8 | -4.8 | -2 |  |  |  |  |  |  | 
CC(=O)N(O)CCCCCNC(=O)CCC(=O)N(O)CCCCCNC(=O)CCC(=O)N(O)CCCCCN [DEFEROXAMINE] | -5.3 | -5.3 | -3 | 2 |  |  |  |  |  | 
O=C1NC(=O)C(c2ccccc2)(c2ccccc2)N1 [PHENYTOIN] | -4 | -4 | 2.2 | 90 | -0.3 | -3.6 |  | -4.4 |  | 
CC(C(=O)O)c1cccc(C(=O)c2ccccc2)c1 (configuration not stated) [KETOPROFEN] |  |  |  |  |  | -2.7 |  | -3.6 |  | 
O=C(O)CN(CCN(CC(=O)O)Cc1ccccc1O)Cc1ccccc1O | -5.1 | -5.1 | -0.2 | 5 |  |  |  |  |  | 
CN/C(=N/CCSCc1nc[nH]c1C)NC#N [CIMETIDINE] | -4 | -4 | 0.1 | 95 |  |  |  |  |  | 
CC(=O)[C@H]1CC[C@H]2[C@@H]3CCC4=CC(=O)CC[C@]4(C)[C@H]3CC[C@]12C [PROGESTERONE] | -3.8 | -3.8 | 4.3 | 91 |  |  |  |  |  | 
O=C(O)c1ccccc1O [SALICYLIC ACID] |  |  |  |  | -1 | -3.2 |  | -3.4 |  | 
N=C(N)N/N=C/c1c(Cl)cccc1Cl [GUANABENZ] | -5 | -4.4 | 0.9 |  | -1.6 | -4.6 |  | -4.9 |  | 
NC(N)=Nc1nc(CSCCC(N)=NS(N)(=O)=O)cs1 [FAMOTIDINE] | -4.6 | -4.3 | -0.8 | 45 |  |  |  |  |  | 
NC(=O)N1c2ccccc2C=Cc2ccccc21 [CARBAMAZEPINE] | -3.9 | -3.9 | 2.4 |  |  |  |  |  |  | 
CN(Cc1cnc2nc(N)nc(N)c2n1)c1ccc(C(=O)N[C@@H](CCC(=O)O)C(=O)O)cc1 [METHOTREXATE] | -4.7 | -4.7 | -3 | 20 |  |  |  |  |  | 
CC(=O)CC(c1ccccc1)c1c(O)c2ccccc2oc1=O (configuration not stated) [WARFARIN] | -3.8 | -3.8 | 0.6 |  | 1 | -2.3 |  | -3.6 |  | 
N=C(N)NC(=O)c1nc(Cl)c(N)nc1N [AMILORIDE] | -4.6 | -4.4 | -2.1 | 50 |  |  |  |  |  | 
CC(C)NCC(O)COc1cccc2ccccc12 (configuration not stated) [PROPRANOLOL] | -4.4 | -4 |  |  |  |  |  |  |  | 
